Measurements taken from ChEMBL document CHEMBL1806372, “Cytotoxic ring A-modified steroid analogues derived from Grundmann's ketone” (Eur J Med Chem, 2011).
Calls of active or inactive are those of the source. The rule behind the calls is not given here.

How the values were obtained:
[1] = Antifungal activity against Hyphopichia burtonii assessed as zone of inhibition at 5 uL and 28 degC after 36 hrs by disk diffusion method; assay type: functional
Procedure, shortened: (§1)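 Agar disc diffusion with the test compound applied as a 1% (w/v) DMSO solution. Yeasts were grown on AC agar and Aspergillus niger on potato dextrose broth agar, each strain spread evenly. Plates were covered and kept 36 h at 28 °C, and the inhibition zone diameter was read in mm. Clotrimazole served as reference.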

HL-60 = experiment: Cytotoxicity against human HL60 cells after 24 hrs by MTT assay; assay type: functional, cell-based; conditions: HL-60, 24 h
Procedure, shortened: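 HL-60 cells kept in RPMI 1640 with 10% FBS, no antibiotics, 37 °C, humidified 5% CO2. Cells (9 × 10^5 cells/mL) exposed to compound in 96-well plates for 24 h at 37 °C. MTT in PBS (5 mg/mL) added for 2 h, then DMSO, shaken 1 h and read photometrically. IC50 determined; cisplatin reference.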

Escherichia coli = experiment: Antibacterial activity against Escherichia coli assessed as zone of inhibition at 5 uL and 32 degC after 36 hrs by disk diffusion method; assay type: functional
Procedure, shortened: (§2)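 Disc diffusion on AC agar, each strain spread evenly over the medium; test compounds given as 1% (w/v) DMSO solutions. Plates covered and incubated 36 h at 32 °C, then the diameter of the zone of inhibited growth measured in mm. Tetracycline served as antibacterial reference.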

Yarrowia lipolytica = experiment: Antifungal activity against Yarrowia lipolytica assessed as zone of inhibition at 5 uL and 28 degC after 36 hrs by disk diffusion method; assay type: functional; procedure, shortened: as §1
Aspergillus niger = experiment: Antifungal activity against Aspergillus niger assessed as zone of inhibition at 5 uL and 28 degC after 36 hrs by disk diffusion method; assay type: functional; procedure, shortened: as §1
Staphylococcus equorum = experiment: Antibacterial activity against Staphylococcus equorum assessed as zone of inhibition at 5 uL and 32 degC after 36 hrs at by disk diffusion method; assay type: functional; procedure, shortened: as §2
Streptococcus entericus = experiment: Antibacterial activity against Streptococcus entericus assessed as zone of inhibition at 5 uL and 32 degC after 36 hrs by disk diffusion method; assay type: functional; procedure, shortened: as §2
Nakaseomyces glabratus = experiment: Antifungal activity against Candida glabrata assessed as zone of inhibition at 5 uL and 28 degC after 36 hrs by disk diffusion method; assay type: functional; procedure, shortened: as §1
[2] = (§3) Antibacterial activity against Pseudomonas antimicrobica assessed as zone of inhibition at 5 uL and 32 degC after 36 hrs by disk diffusion method; assay type: functional, Burkholderia gladioli; procedure, shortened: as §2
Burkholderia gladioli = experiment: as §3; assay type: functional; procedure, shortened: as §2

Row | Structure (SMILES) | inhibition zone (IZ) [1] [mm] | IC50 (HL-60) [µM] | diameter of the inhibition zone (DIZ) (Escherichia coli) | diameter of the inhibition zone (DIZ) (Yarrowia lipolytica) | diameter of the inhibition zone (DIZ) (Aspergillus niger) | diameter of the inhibition zone (DIZ) (Staphylococcus equorum) | diameter of the inhibition zone (DIZ) (Streptococcus entericus) | diameter of the inhibition zone (DIZ) (Nakaseomyces glabratus) | diameter of the inhibition zone (DIZ) [2] [mm] | diameter of the inhibition zone (DIZ) [1] | diameter of the inhibition zone (DIZ) (Burkholderia gladioli)
1 | CCN1C(=O)[C@H]2[C@H](CC=C3[C@H]2CC[C@]2(C)[C@@H]([C@H](C)CCCC(C)C)CC[C@@H]32)C1=O | 7 | 13 | 7 mm | inactive | inactive | 8 mm | 11 mm | 8 mm | 7 | – | –
2 | CC(C)CCC[C@@H](C)[C@H]1CC[C@H]2C(C#CCCO)=CCC[C@]12C | 11 | 38 | 10 mm | inactive | inactive | 6 mm | 14 mm | 10 mm | 11 | – | –
3 | CC(C)CCC[C@@H](C)[C@H]1CC[C@H]2C3=CCn4c(=O)c5ccccc5c(=O)n4[C@@H]3CC[C@]12C | 7 | 17 | inactive | inactive | inactive | inactive | inactive | 10 mm | 7 | – | –
4 | CC(C)CCC[C@@H](C)[C@H]1CC[C@H]2C(/C=C/CN3C(=O)C=CC3=O)=CCC[C@]12C | 8 | 32 | 9 mm | inactive | inactive | 11 mm | 15 mm | 7 mm | 10 | – | –
5 | CCCN1C(=O)[C@H]2[C@H](CC=C3[C@H]2CC[C@]2(C)[C@@H]([C@H](C)CCCC(C)C)CC[C@@H]32)C1=O | 14 | 7 | 7 mm | 10 mm | inactive | inactive | 7 mm | 6 mm | 7 | – | –
6 | Clc1ccccc1C(c1ccccc1)(c1ccccc1)n1ccnc1 [CLOTRIMAZOLE] | 20 | – | – | 18 mm | 13 mm | – | – | 18 mm | – | – | –
7 | CN(C)[C@@H]1C(O)=C(C(N)=O)C(=O)[C@@]2(O)C(O)=C3C(=O)c4c(O)cccc4[C@@](C)(O)[C@H]3C[C@@H]12 [TETRACYCLINE] | – | – | 30 mm | – | – | 30 mm | 22 mm | – | 25 | – | –
8 | CC(C)=CCCC1=CCn2c(=O)ccc(=O)n2C1 | – | 41 | inactive | inactive | inactive | inactive | inactive | inactive | – | inactive | inactive
